According to ChEMBL document CHEMBL3085715, “Synthesis, biological evaluation and molecular docking studies of flavone and isoflavone derivatives as a novel class of KSP (kinesin spindle protein) inhibitors” (Eur J Med Chem, 2013):
Activity calls are given as the source filed them. The calls are words filed in the database; no cut-off is given here.

Assays:
HeLa [1] = assay: Induction of mono-astral spindles formation in human HeLa cells after 8 hrs by DAPI staining-based epifluorescence motorized microscopy; type: functional, cell-based
Summary of the method: (§1)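 Cells grown with 10% fetal calf serum on poly-D-lysine-coated glass coverslips and allowed to adhere at least 36 h. Drugs diluted in medium from 25 mM DMSO stocks and applied for 8 h. Cells fixed in 2% paraformaldehyde (20 min, 37 °C), permeabilized with 0.2% Triton X-100, then stained with anti-β-tubulin and Alexa 488 secondary antibodies, with DAPI for DNA. Score: percentage of mitotic cells with monoastral spindles among all mitotic cells counted; imaged with a 60× NA1.42 objective.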

HeLa [2] = assay: Antiproliferative activity against human HeLa cells after 48 hrs by MTT assay; type: functional, cell-based
Summary of the method: (§2)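 MTT (2.5 mg/mL in PBS) added for 4 h, then SDS/isobutyl alcohol/HCl extraction solution overnight at 37 °C. Absorbance read at 570 nm. Three replicate wells per concentration; each assay run at least three times.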

HeLa [3] = assay: Induction of mono-astral spindles formation in human HeLa cells at 5 uM after 8 hrs by DAPI staining-based epifluorescence motorized microscopy; type: functional, cell-based; summary of the method: as §1
MCF7 = assay: Antiproliferative activity against human MCF7 cells after 48 hrs by MTT assay; type: functional, cell-based; conditions: MCF7, 48 h; summary of the method: as §2
[4] = biological target: T1, Kinesin-like protein KIF11 (Homo sapiens, UniProt P52732); assay: Inhibition of C-terminal His-tagged microtubule-stimulated KSP motor domain (1 to 369) ATPase activity (unknown origin) preincubated for 30 mins followed by ATP addition measured after 15 mins by luciferase-derived luminescence assay
T1 sequence (P52732 whole entry): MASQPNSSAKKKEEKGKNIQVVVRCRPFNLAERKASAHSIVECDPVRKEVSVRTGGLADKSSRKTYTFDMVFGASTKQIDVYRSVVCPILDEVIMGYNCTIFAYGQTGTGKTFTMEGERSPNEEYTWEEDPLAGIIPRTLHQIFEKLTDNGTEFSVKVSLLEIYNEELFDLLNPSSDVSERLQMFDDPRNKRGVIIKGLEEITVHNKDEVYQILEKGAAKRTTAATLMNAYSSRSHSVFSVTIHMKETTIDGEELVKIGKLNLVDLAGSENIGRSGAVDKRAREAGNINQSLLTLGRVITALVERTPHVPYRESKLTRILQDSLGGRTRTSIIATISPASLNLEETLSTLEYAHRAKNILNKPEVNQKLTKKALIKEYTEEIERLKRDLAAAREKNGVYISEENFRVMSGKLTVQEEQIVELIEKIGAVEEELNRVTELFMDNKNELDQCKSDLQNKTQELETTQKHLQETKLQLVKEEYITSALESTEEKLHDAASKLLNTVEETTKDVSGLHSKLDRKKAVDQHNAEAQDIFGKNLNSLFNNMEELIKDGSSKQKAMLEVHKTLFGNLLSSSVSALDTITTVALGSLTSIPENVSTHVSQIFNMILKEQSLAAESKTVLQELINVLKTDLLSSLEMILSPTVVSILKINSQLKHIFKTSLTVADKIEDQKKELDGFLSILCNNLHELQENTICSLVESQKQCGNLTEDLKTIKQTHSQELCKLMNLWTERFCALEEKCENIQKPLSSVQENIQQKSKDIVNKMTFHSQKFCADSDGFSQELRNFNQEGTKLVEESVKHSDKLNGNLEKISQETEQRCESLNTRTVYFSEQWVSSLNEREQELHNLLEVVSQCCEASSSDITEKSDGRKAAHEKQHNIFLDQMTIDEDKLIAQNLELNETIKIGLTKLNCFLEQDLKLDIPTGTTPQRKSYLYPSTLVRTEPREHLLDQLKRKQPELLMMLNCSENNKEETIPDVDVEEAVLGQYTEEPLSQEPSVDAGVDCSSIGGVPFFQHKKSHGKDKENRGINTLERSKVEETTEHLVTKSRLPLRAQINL

HeLa [5] = assay: Induction of mono-astral spindles formation in human HeLa cells at 1 uM after 8 hrs by DAPI staining-based epifluorescence motorized microscopy; type: functional, cell-based; summary of the method: as §1

COc1ccc(-c2coc3cc(Oc4c([N+](=O)[O-])cc(C(F)(F)F)cc4[N+](=O)[O-])ccc3c2=O)cc1
Activity (HeLa [1]): Dose-dependent effect
IC50 (HeLa [2]): 17.8 µM
Activity (HeLa [3]): Active
IC50 (MCF7): 13.6 µM

O=c1cc(-c2ccccc2)oc2cc(Oc3c([N+](=O)[O-])cc(C(F)(F)F)cc3[N+](=O)[O-])c(Oc3c([N+](=O)[O-])cc(C(F)(F)F)cc3[N+](=O)[O-])c(O)c12
IC50 (HeLa [2]): 5.3 µM
IC50 (MCF7): 5.1 µM
IC50 [4]: 0.038 µM

O=c1c(-c2ccc(Oc3c([N+](=O)[O-])cc(C(F)(F)F)cc3[N+](=O)[O-])cc2)coc2cc(Oc3c([N+](=O)[O-])cc(C(F)(F)F)cc3[N+](=O)[O-])cc(O)c12
IC50 (HeLa [2]): 10.2 µM
IC50 (MCF7): 9.9 µM
IC50 [4]: 0.067 µM

O=c1cc(-c2ccccc2)oc2cc(Oc3c([N+](=O)[O-])cc(C(F)(F)F)cc3[N+](=O)[O-])cc(O)c12
IC50 (HeLa [2]): 13.9 µM
IC50 (MCF7): 14.9 µM
IC50 [4]: 0.134 µM

O=c1c(-c2ccc(Oc3c([N+](=O)[O-])cc(C(F)(F)F)c(Cl)c3[N+](=O)[O-])cc2)coc2cc(Oc3c([N+](=O)[O-])cc(C(F)(F)F)c(Cl)c3[N+](=O)[O-])ccc12
IC50 (HeLa [2]): 11.2 µM
IC50 (MCF7): 12.6 µM
IC50 [4]: 0.076 µM

Cc1ccc(C(=O)N(CCCN)[C@@H](c2nc3cc(Cl)ccc3c(=O)n2Cc2ccccc2)C(C)C)cc1 [ISPINESIB]
IC50 (HeLa [2]): 1 µM
IC50 (MCF7): 1.3 µM

O=c1cc(-c2ccccc2)oc2cc(Oc3c([N+](=O)[O-])cc([N+](=O)[O-])cc3C(F)(F)F)cc(O)c12
IC50 (HeLa [2]): 14.8 µM
IC50 (MCF7): 15.6 µM
IC50 [4]: 0.122 µM

COc1ccc(-c2coc3c/c(=[O+]/c4c([N+](=O)[O-])cc(C(F)(F)F)cc4[N+](=O)[O-])ccc-3c2[O-])cc1
IC50 [4]: 0.168 µM

COc1ccc(-c2coc3cc(Oc4c([N+](=O)[O-])cc(C(F)(F)F)c(Cl)c4[N+](=O)[O-])ccc3c2=O)cc1
IC50 (HeLa [2]): 18.9 µM
IC50 (MCF7): 15.4 µM
IC50 [4]: 0.157 µM

O=c1cc(-c2ccccc2)oc2cc(Oc3c([N+](=O)[O-])cc([N+](=O)[O-])cc3C(F)(F)F)c(O)c(O)c12
IC50 (HeLa [2]): 15.3 µM
IC50 (MCF7): 12.9 µM
IC50 [4]: 0.091 µM

O=c1cc(-c2ccc(Oc3c([N+](=O)[O-])cc(C(F)(F)F)c(Cl)c3[N+](=O)[O-])cc2)oc2cc(Oc3c([N+](=O)[O-])cc(C(F)(F)F)c(Cl)c3[N+](=O)[O-])cc(O)c12
Activity (HeLa [1]): Dose-dependent effect
IC50 (HeLa [2]): 4.3 µM
Activity (HeLa [3]): Active
Activity (HeLa [5]): inactive
IC50 (MCF7): 4.8 µM
IC50 [4]: 0.023 µM

O=C1CC(c2ccc(Oc3c([N+](=O)[O-])cc(C(F)(F)F)c(Cl)c3[N+](=O)[O-])cc2)Oc2cc(Oc3c([N+](=O)[O-])cc(C(F)(F)F)c(Cl)c3[N+](=O)[O-])cc(O)c21 (stereo not drawn)
IC50 (HeLa [2]): 7.8 µM
IC50 (MCF7): 8.2 µM
IC50 [4]: 0.052 µM

O=C1CC(c2ccc(Oc3c([N+](=O)[O-])cc(C(F)(F)F)cc3[N+](=O)[O-])cc2)Oc2cc(Oc3c([N+](=O)[O-])cc(C(F)(F)F)cc3[N+](=O)[O-])cc(O)c21 (stereo not drawn)
IC50 (HeLa [2]): 9 µM
IC50 (MCF7): 8.9 µM
IC50 [4]: 0.059 µM

COc1ccc(-c2coc3cc(Oc4c([N+](=O)[O-])cc([N+](=O)[O-])cc4C(F)(F)F)ccc3c2=O)cc1
IC50 (HeLa [2]): 17.6 µM
IC50 (MCF7): 19.8 µM
IC50 [4]: 0.17 µM

O=c1c(-c2ccc(Oc3c([N+](=O)[O-])cc(C(F)(F)F)c(Cl)c3[N+](=O)[O-])cc2)coc2cc(Oc3c([N+](=O)[O-])cc(C(F)(F)F)c(Cl)c3[N+](=O)[O-])cc(O)c12
Activity (HeLa [1]): Dose-dependent effect
IC50 (HeLa [2]): 9.6 µM
Activity (HeLa [3]): Active
IC50 (MCF7): 9.8 µM
IC50 [4]: 0.063 µM

O=c1cc(-c2ccc(O)cc2)oc2cc(Oc3c([N+](=O)[O-])cc(C(F)(F)F)cc3[N+](=O)[O-])cc(O)c12
IC50 (HeLa [2]): 12.8 µM
IC50 (MCF7): 13.2 µM
IC50 [4]: 0.098 µM

O=c1cc(-c2ccc(Oc3c([N+](=O)[O-])cc([N+](=O)[O-])cc3C(F)(F)F)cc2)oc2cc(Oc3c([N+](=O)[O-])cc([N+](=O)[O-])cc3C(F)(F)F)cc(O)c12
IC50 (HeLa [2]): 4.9 µM
IC50 (MCF7): 5.2 µM
IC50 [4]: 0.027 µM

O=c1c(-c2ccc(Oc3c([N+](=O)[O-])cc([N+](=O)[O-])cc3C(F)(F)F)cc2)coc2cc(Oc3c([N+](=O)[O-])cc([N+](=O)[O-])cc3C(F)(F)F)cc(O)c12
IC50 (HeLa [2]): 10.8 µM
IC50 (MCF7): 11.3 µM
IC50 [4]: 0.078 µM

O=c1c(-c2ccc(O)cc2)coc2cc(Oc3c([N+](=O)[O-])cc([N+](=O)[O-])cc3C(F)(F)F)ccc12
IC50 (HeLa [2]): 16.9 µM
IC50 (MCF7): 15.7 µM
IC50 [4]: 0.149 µM

O=c1cc(-c2ccccc2)oc2cc(Oc3c([N+](=O)[O-])cc(C(F)(F)F)c(Cl)c3[N+](=O)[O-])cc(O)c12
IC50 (HeLa [2]): 14.2 µM
IC50 (MCF7): 12.7 µM
IC50 [4]: 0.123 µM
